Test results reported in ChEMBL document CHEMBL3808298, “The combination of quinazoline and chalcone moieties leads to novel potent heterodimeric modulators of breast cancer resistance protein (BCRP/ABCG2)” (Eur J Med Chem, 2016).
The source made the active and inactive calls. The rule behind the calls is not given here.

Tests used:
[1] = biological target: T1, Broad substrate specificity ATP-binding cassette transporter ABCG2 (Homo sapiens, UniProt Q9UNQ0); test: Inhibition of human C-terminal GFP-tagged ABCG2 expressed in MDCK2 cells using pheophorbide A as substrate preincubated for 20 mins followed by substrate addition measured after 120 mins by flow cytometry; format: cell-based, MDCK-II
T1 sequence (Q9UNQ0 whole entry): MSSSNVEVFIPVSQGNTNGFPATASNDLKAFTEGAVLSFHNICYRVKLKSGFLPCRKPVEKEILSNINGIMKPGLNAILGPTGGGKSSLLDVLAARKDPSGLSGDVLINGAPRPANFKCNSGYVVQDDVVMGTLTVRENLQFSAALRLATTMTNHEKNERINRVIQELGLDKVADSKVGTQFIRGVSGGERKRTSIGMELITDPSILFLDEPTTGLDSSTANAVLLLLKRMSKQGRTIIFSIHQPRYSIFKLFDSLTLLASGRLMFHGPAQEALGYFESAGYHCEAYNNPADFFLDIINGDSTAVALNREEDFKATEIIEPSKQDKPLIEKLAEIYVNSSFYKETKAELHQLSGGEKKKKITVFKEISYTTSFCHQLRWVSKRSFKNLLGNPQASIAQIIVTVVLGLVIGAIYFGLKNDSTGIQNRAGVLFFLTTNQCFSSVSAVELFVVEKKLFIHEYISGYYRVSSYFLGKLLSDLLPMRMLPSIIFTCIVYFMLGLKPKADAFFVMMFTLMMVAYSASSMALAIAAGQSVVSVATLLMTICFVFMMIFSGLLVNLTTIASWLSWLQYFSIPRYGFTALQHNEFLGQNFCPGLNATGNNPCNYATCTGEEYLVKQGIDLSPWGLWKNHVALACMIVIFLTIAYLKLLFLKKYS
Procedure, shortened: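 MDCK II BCRP cells, about 45,000/well in KHB, preincubated with compound for 20 min at 37 °C, 5% CO2. Pheophorbide A added (5 µM solution), then 120 min to steady state. Flow cytometry: excitation 488 nm, emission >670 nm (FL3); GFP in FL1. IC50 from 4-parameter logistic fit; duplicates.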

[2] = biological target: ATP-dependent translocase ABCB1 (Homo sapiens, UniProt P08183); test: Inhibition of ABCB1 in human A2780/ADR cells incubated for 30 mins measured up to 3600 secs with time intervals of 60 secs by calcein accumulation assay; format: cell-based
Sequence of ATP-dependent translocase ABCB1 (P08183 whole entry): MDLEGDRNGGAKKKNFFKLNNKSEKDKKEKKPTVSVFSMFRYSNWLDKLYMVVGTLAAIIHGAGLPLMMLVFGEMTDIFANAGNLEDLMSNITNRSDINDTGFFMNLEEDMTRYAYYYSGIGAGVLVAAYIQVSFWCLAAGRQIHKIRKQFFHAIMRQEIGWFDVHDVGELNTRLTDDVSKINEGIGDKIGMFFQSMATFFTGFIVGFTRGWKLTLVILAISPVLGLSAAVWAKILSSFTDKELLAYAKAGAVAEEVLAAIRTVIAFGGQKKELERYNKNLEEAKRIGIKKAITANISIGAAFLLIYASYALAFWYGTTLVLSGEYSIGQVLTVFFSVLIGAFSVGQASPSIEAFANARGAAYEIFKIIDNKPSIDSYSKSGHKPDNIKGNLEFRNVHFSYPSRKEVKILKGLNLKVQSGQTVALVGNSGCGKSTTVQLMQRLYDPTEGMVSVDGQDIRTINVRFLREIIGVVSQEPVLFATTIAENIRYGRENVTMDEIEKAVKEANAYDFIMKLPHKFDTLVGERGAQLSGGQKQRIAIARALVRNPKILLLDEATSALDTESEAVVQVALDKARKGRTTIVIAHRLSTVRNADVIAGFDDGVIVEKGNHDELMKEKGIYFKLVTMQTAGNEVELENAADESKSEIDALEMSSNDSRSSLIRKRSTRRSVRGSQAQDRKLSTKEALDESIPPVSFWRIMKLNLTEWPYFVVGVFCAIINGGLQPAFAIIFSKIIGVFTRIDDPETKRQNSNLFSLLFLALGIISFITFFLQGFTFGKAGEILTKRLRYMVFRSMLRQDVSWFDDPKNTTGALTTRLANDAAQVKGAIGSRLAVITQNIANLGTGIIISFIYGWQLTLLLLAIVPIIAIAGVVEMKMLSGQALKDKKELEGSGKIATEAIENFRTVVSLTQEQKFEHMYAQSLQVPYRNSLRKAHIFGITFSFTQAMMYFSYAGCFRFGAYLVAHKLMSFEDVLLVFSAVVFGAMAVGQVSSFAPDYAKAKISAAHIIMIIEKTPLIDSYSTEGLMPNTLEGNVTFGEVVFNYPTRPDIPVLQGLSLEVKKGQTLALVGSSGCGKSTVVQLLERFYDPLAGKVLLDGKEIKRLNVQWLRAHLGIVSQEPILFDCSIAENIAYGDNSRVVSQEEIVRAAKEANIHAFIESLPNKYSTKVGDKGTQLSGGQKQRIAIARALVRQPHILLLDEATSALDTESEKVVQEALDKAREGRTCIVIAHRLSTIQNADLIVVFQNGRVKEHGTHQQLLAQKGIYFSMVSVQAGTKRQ

[3] = biological target: ABCB1 (P-glycoprotein) (Homo sapiens, UniProt P08183); test: Inhibition of ABCB1 in human A2780/ADR cells at 10 uM incubated for 30 mins measured up to 3600 secs with time intervals of 60 secs by calcein accumulation assay relative to cyclosporine A; format: cell-based; conditions: probe calcein, read-out: Imax
Sequence of ABCB1 (P-glycoprotein) (Homo sapiens, UniProt P08183) (P08183 whole entry): as above
Procedure, shortened: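 A2780adr cells, about 30,000/well, preincubated with compound for 30 min. Calcein AM then added (1.25 µM solution); fluorescence (ex 485/em 520 nm) read every 60 s to 3600 s at 37 °C. […] IC50 by four-parameter logistic fit, variable slope.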

[4] = Cytotoxicity against MDCK2 cells assessed as reduction in cell viability after 72 hrs by MTT assay; format: cell-based, Canis lupus familiaris, MDCK-II; conditions: dog
Procedure, shortened: (§1)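 Seeding 3 x 10³ cells/well, 6 h attachment at 37 °C, 5% CO2, then compound for 72 h. Controls: 10% DMSO (positive), medium (negative). MTT 5 mg/ml stock for 1 h; formazan in DMSO; A570, background 690 nm. Normalized to control; GI50 from variable-slope sigmoidal fit.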

[5] = Cytotoxicity against MDCK2 cells expressing human C-terminal GFP-tagged ABCG2 assessed as reduction in cell viability after 72 hrs by MTT assay; format: ADME, cell-based, Canis lupus familiaris, MDCK-II; conditions: dog; procedure, shortened: as §1
[6] = system: ABCG2; test: Therapeutic ratio of GI50 for MDCK2 cells expressing human C-terminal GFP-tagged ABCG2 to IC50 for human C-terminal GFP-tagged ABCG2 expressed in MDCK2 cells; format: ADME, cell-based; conditions: dog, read-out: TI
Procedure, shortened: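 Ratio of GI50 from a 72 h MTT assay in MDCK II BCRP cells to IC50 from the pheophorbide A assay in the same cells.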

[7] = Cytotoxicity against human A2780/ADR cells overexpressing ABCB1 assessed as reduction in cell viability after 72 hrs by MTT assay; format: ADME, cell-based
Procedure, shortened: (§2)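 MTT assay in A2780 and ABCB1-overexpressing doxorubicin-resistant A2780adr cells; A2780adr given 1 μM doxorubicin for one passage every 10 passages. 8 x 10³ cells/well, 6 h attachment, 72 h compound exposure at 37 °C, 5% CO2. MTT 1 h, DMSO solubilization, A570 with 690 nm background. Normalized data; GI50 by variable-Hill-slope sigmoidal regression.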

[8] = Cytotoxicity against human A2780 cells assessed as reduction in cell viability after 72 hrs by MTT assay; format: cell-based; procedure, shortened: as §2
[9] = system: ABCB1 (P-glycoprotein); test: Therapeutic ratio of GI50 for human A2780/ADR cells overexpressing ABCB1 to IC50 for ABCB1 in human A2780/ADR cells; format: ADME, cell-based; conditions: read-out: TI
[10] = biological target: T1, Broad substrate specificity ATP-binding cassette transporter ABCG2; test: Inhibition of vanadate-sensitive ATPase activity of recombinant human ABCG2 expressed in baculovirus infected Sf9 cell membrane assessed as decrease in inorganic phosphate production at 1 uM after 20 mins by colorimetry; conditions: sf9, 20 min
Procedure, shortened: (§3)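 Sf9 membranes from cells infected with baculovirus carrying human wild-type ABCG2, cholesterol-loaded; protein by BCA. Buffer: 40 mM MOPS-Tris pH 7.0, 50 mM KCl, 2 mM DTT, 500 µM EGTA-Tris, 5 mM azide, 1 mM ouabain, 10 µg protein. Reaction started with 3.3 mM MgATP, 20 min at 37 °C. Basal activity with 1 mM orthovanadate; 1 µM quercetin and 1 µM Ko143 as references. Pi by molybdate/ascorbate at 880 nm against K2HPO4 standard; triplicates.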

[11] = Cytotoxicity against MDCK2 cells expressing human C-terminal GFP-tagged ABCG2 assessed as reduction in cell viability at 10 uM after 72 hrs by MTT assay; format: ADME, cell-based, Canis lupus familiaris; conditions: dog, mdck-ii
[12] = Cytotoxicity against MDCK2 cells assessed as reduction in cell viability at 10 uM after 72 hrs by MTT assay; format: cell-based, Canis lupus familiaris; conditions: dog, mdck-ii
[13] = system: MDCK-II; test: Potentiation of SN-38-induced cytotoxicity in MDCK2 cells assessed as decrease in cell viability at 0.01 to 0.1 uM after 72 hrs by MTT assay; format: functional, cell-based; conditions: Canis lupus familiaris
Procedure, shortened: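 SN-38 dose-response curves in MDCK II BCRP cells (canine kidney line stably transfected with human ABCG2 C-terminally fused to GFP) and parental MDCK II wild-type cells. Modulator was present at a final 0.01 or 0.1 µM. Cells were seeded at 3 x 10³ per well, attached 6 h, then exposed 72 h. MTT was read at 570 nm minus 690 nm. Data were normalized and fitted with variable-slope sigmoidal regression.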

[14] = system: MCF7; test: Drug uptake in human MCF7 cells at 10 uM after 2 hrs by confocal laser scanning microscopic analysis; format: ADME, cell-based; conditions: mcf7, 2 h
Procedure, shortened: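 Parental MCF-7 cells, 1 x 10^5 seeded in dishes for 48 h to 50-60% confluence, then exposed to 10 µM compound for 2 h. Supernatant replaced with KHB; confocal imaging at 37 °C, excitation 405 nm, emission 425-475 nm.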

[15] = biological target: T1, Broad substrate specificity ATP-binding cassette transporter ABCG2; test: Inhibition of ABCG2 in human MCF7/MX cells assessed as intracellular pheophorbide A accumulation at 10 uM after 2 hrs by confocal laser scanning microscopic analysis; format: cell-based
Procedure, shortened: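 MCF-7 MX cells (ABCG2-overexpressing; 0.1 µM mitoxantrone every 10 passages) incubated with pheophorbide A together with compound for 2 h. Imaged by confocal laser scanning microscopy at 37 °C after replacing the medium with KHB.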

[16] = system: MCF7; test: Drug uptake in human MCF7 cells up to 60 mins by fluorescence spectroscopic analysis; format: ADME, cell-based; conditions: mcf7, 1 h
Procedure, shortened: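 Parental MCF-7 cells, 1 x 10^6 per 4.5 ml KHB, incubated with compound for varying times […]. After a KHB wash, intracellular fluorescence was read in a fluorescence spectrometer.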

[17] = biological target: T1, Broad substrate specificity ATP-binding cassette transporter ABCG2; test: Inhibition of vanadate-sensitive ATPase activity of recombinant human ABCG2 expressed in baculovirus infected Sf9 cell membrane assessed as decrease in inorganic phosphate production up to 1 uM after 20 mins by colorimetry; conditions: sf9, 20 min; procedure, shortened: as §3
[18] = biological target: T1, Broad substrate specificity ATP-binding cassette transporter ABCG2; test: Induction of vanadate-sensitive ATPase activity of recombinant human ABCG2 expressed in baculovirus infected Sf9 cell membrane assessed as increase in inorganic phosphate production at >1 uM after 20 mins by colorimetry; conditions: sf9, 20 min; procedure, shortened: as §3

| Compound | IC50 [1] | IC50 [2] | GI50 at 72 h [4] | GI50 at 72 h [5] | selectivity ratio [6] | also measured |
| --- | --- | --- | --- | --- | --- | --- |
| COc1ccc(/C=C/C(=O)c2cccc(Nc3nc(-c4ccc(OC)c(OC)c4)nc4ccccc34)c2)cc1OC | 0.6 µM | 0.48 µM | 12.6 µM | 10.9 µM | 18 | inhibition at 30 min, 10 µM [3]: 76%; GI50 at 72 h [7]: 1.71 µM; GI50 at 72 h [8]: 1.98 µM; selectivity ratio [9]: 4 |
| COc1ccc(/C=C/C(=O)c2cccc(Nc3ncnc4ccccc34)c2)cc1 | 0.89 µM | 7.08 µM |  |  |  |  |
| COc1ccc(/C=C/C(=O)c2cccc(Nc3ncnc4cc(OC)c(OC)cc34)c2)cc1OC | 1.71 µM | 0.86 µM | 6.14 µM | 11.5 µM | 7 | inhibition (INH) [10]: Active; inhibition at 30 min, 10 µM [3]: 68%; GI50 at 72 h [7]: 1.5 µM; GI50 at 72 h [8]: 1.35 µM; selectivity ratio [9]: 2 |
| COc1ccc(-c2nc(Nc3ccc(C(=O)/C=C/c4ccccc4)cc3)c3ccccc3n2)cc1OC | 1.09 µM |  |  |  |  |  |
| COc1cccc(/C=C/C(=O)c2ccc(Nc3nc(-c4ccc(OC)c(OC)c4)nc4ccccc34)cc2)c1 | 0.36 µM | 14.6 µM |  |  |  |  |
| COc1ccc(/C=C/C(=O)c2ccc(Nc3nc(-c4ccc(OC)c(OC)c4)nc4ccccc34)cc2)cc1 | 3.13 µM |  |  |  |  |  |
| COc1ccc(/C=C/C(=O)c2ccc(Nc3nc(-c4ccccc4)nc4ccccc34)cc2)cc1 | 3.55 µM |  |  |  |  |  |
| COc1cccc(/C=C/C(=O)c2ccc(Nc3ncnc4ccccc34)cc2)c1 | 0.68 µM | 5.57 µM |  |  |  | Activity [11]: Toxic; Activity [12]: Toxic |
| COc1ccc(/C=C/C(=O)c2cccc(Nc3nc(-c4ccc(OC)c(OC)c4)nc4ccccc34)c2)cc1 | 0.21 µM | 1.29 µM | 10.3 µM | 13.1 µM | 62 | inhibition at 30 min, 10 µM [3]: 70%; GI50 at 72 h [7]: 3.25 µM; GI50 at 72 h [8]: 4.39 µM; selectivity ratio [9]: 3 |
| COc1ccc2c3c([nH]c2c1)[C@H](CC(C)C)N1C(=O)[C@H](CCC(=O)OC(C)(C)C)NC(=O)[C@@H]1C3 |  |  | 10.9 µM | 11.1 µM |  | Activity [13]: Active |
| COc1ccc(/C=C/C(=O)c2cccc(Nc3nc(-c4ccccc4)nc4ccccc34)c2)cc1 | 0.97 µM |  |  |  |  |  |
| COc1cccc(/C=C/C(=O)c2cccc(Nc3nc(-c4ccc(OC)c(OC)c4)nc4ccccc34)c2)c1 | 0.31 µM | 8.24 µM | 65.5 µM | 84.7 µM | 273 |  |
| COc1ccc(/C=C/C(=O)c2ccc(Nc3ncnc4cc(OC)c(OC)cc34)cc2)cc1OC | 1.23 µM |  |  |  |  | inhibition (INH) [10]: Active |
| COc1ccc(/C=C/C(=O)c2ccc(Nc3ncnc4ccccc34)cc2)cc1OC | 0.84 µM | 2.34 µM |  |  |  | inhibition at 30 min, 10 µM [3]: 61%; Drug uptake [14]: Active; inhibition (INH) [15]: Active; Drug uptake [16]: Active |
| COc1cccc(/C=C/C(=O)c2cccc(Nc3nc(-c4ccccc4)nc4ccccc34)c2)c1 | 0.68 µM |  |  |  |  | Activity [11]: Toxic; Activity [12]: Toxic |
| COc1ccc(/C=C/C(=O)c2ccc(Nc3nc(-c4ccccc4)nc4ccccc34)cc2)cc1OC | 0.29 µM | 18.8 µM | 3.46 µM | 4.8 µM | 17 | Activity [11]: Toxic; Activity [12]: Toxic |
| COc1ccc(/C=C/C(=O)c2cccc(Nc3nc(-c4ccccc4)nc4ccccc34)c2)cc1OC | 0.46 µM |  |  |  |  |  |
| COc1ccc(/C=C/C(=O)c2cccc(Nc3ncnc4cc(OC)c(OC)cc34)c2)cc1 | 0.32 µM | 4.15 µM | 16.9 µM | 12.7 µM | 40 | inhibition (INH) [10]: Active |
| COc1ccc(/C=C/C(=O)c2cccc(Nc3ncnc4ccccc34)c2)cc1OC | 1.3 µM | 0.42 µM | 3.42 µM | 5.14 µM | 4 | inhibition at 30 min, 10 µM [3]: 66%; GI50 at 72 h [7]: 0.7 µM; GI50 at 72 h [8]: 0.65 µM; selectivity ratio [9]: 2 |
| COc1cccc(/C=C/C(=O)c2ccc(Nc3nc(-c4ccccc4)nc4ccccc34)cc2)c1 | 0.88 µM | 32.1 µM |  |  |  | Activity [11]: Toxic; Activity [12]: Toxic |
| COc1cccc(/C=C/C(=O)c2ccc(Nc3ncnc4cc(OC)c(OC)cc34)cc2)c1 | 0.39 µM | 7.55 µM |  |  |  | inhibition (INH) [10]: Active; inhibition (INH) [17]: Active; Activity [18]: Not Active |
| O=C(/C=C/c1ccccc1)c1ccc(Nc2nc(-c3ccccc3)nc3ccccc23)cc1 | 0.92 µM |  |  |  |  |  |
